Test results reported in ChEMBL document CHEMBL2396523, “The synthesis of isopropylidene mRNA cap analogs modified with phosphorothioate moiety and their evaluation as promoters of mRNA translation” (Bioorg Med Chem Lett, 2013).

Tests used:
[1] = Drug degradation in aqueous buffer at pH 2 after 4.5 hrs by RP HPLC analysis; type: physicochemical; details: pH 2, 4.5 h
Procedure, shortened: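 Isopropylidene removal done in aqueous buffer at pH 2, 37 °C, for 4.5 h. Reaction progress followed by RP HPLC.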

[2] = target: Eukaryotic translation initiation factor 4E (Mus musculus) (UniProt P63073); experiment: Binding affinity to mouse eIF4E by fluorescence quenching assay
Eukaryotic translation initiation factor 4E (Mus musculus), sequence (P63073 whole entry): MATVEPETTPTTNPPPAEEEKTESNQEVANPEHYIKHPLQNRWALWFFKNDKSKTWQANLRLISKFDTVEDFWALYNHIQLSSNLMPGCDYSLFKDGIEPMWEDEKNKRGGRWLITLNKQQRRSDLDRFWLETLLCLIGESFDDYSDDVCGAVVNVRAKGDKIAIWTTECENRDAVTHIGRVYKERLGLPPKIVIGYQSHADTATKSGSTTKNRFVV
Procedure, shortened: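 Murine eIF4E titrated with cap analog solution; intrinsic Trp fluorescence quenching recorded at 337 nm with excitation at 280 nm. Equilibrium association constant (KAS) of the cap analog–eIF4E complex derived from the titration curves.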

Oryctolagus cuniculus = organism: Oryctolagus cuniculus; experiment: Translational activity in Flexi rabbit reticulocyte lysate assessed as luciferase mRNA activity after 60 mins relative to m7GpppG; type: functional
Procedure, shortened: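 Luciferase mRNAs capped by in vitro transcription, added at several concentrations to rabbit reticulocyte lysate optimized for cap-dependent translation. Luminometry of luciferase activity 60 min after mRNA addition. Translation efficiency taken from slope of luciferase activity versus mRNA concentration, averaged over replicate experiments.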

[3] = Translational activity in human immature DC assessed as time point of maximal protein expression by bioluminescence assay; type: functional
Procedure, shortened: (§1)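 Luciferase-coding mRNAs made by T7 RNA polymerase in vitro transcription with the respective cap, electroporated into human immature dendritic cells. Luciferase activity measured over 72 h after electroporation, duplicate measurements. Mathematical modeling of the time course gave translational efficiency, time of maximal protein expression and total protein expression.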

[4] = Translational activity in human immature DC assessed as total protein expression after 72 hrs by bioluminescence assay relative to m2 7,3'-OGpppG; type: functional; procedure, shortened: as §1
Homo sapiens = organism: Homo sapiens; experiment: Translational activity in human immature DC assessed as luciferase mRNA activity after 72 hrs by bioluminescence assay relative to m2 7,3'-OGpppG; type: functional; procedure, shortened: as §1

| Structure (SMILES) | Stability [1] | Ka [2] | Ratio (Oryctolagus cuniculus) | TIME [3] | Ratio [4] | Ratio (Homo sapiens) |
| --- | --- | --- | --- | --- | --- | --- |
| C[n+]1cn([C@@H]2O[C@H](COP(=O)([O-])OP(=O)(S)OP(=O)(O)OC[C@H]3O[C@@H](n4cnc5c(=O)[nH]c(N)nc54)[C@H](O)[C@@H]3O)[C@@H]3OC(C)(C)O[C@H]32)c2nc(N)nc(O)c21 (mixture of isomers; 2b) [listing 1 of 2 here] | Stable | – | – | – | – | – |
| C[n+]1cn([C@@H]2O[C@H](COP(=O)(O)OP(=O)([O-])OP(=O)(O)OC[C@H]3O[C@@H](n4cnc5c(=O)[nH]c(N)nc54)[C@H](O)[C@@H]3O)[C@@H]3OC(C)(C)O[C@H]32)c2nc(N)nc(O)c21 | – | 2.9 µM⁻¹ | 0.8 | – | – | – |
| CO[C@H]1[C@@H](O)[C@H](n2c[n+](C)c3c(O)nc(N)nc32)O[C@@H]1COP(=O)(O)OP(=O)([O-])OP(=O)(O)OC[C@H]1O[C@@H](n2cnc3c(=O)[nH]c(N)nc32)[C@H](O)[C@@H]1O | – | 10.2 µM⁻¹ | 1.32 | 9.25 h | – | – |
| C[n+]1cn([C@@H]2O[C@H](COP(=O)([O-])OP(=O)(S)OP(=O)(O)OC[C@H]3O[C@@H](n4cnc5c(=O)[nH]c(N)nc54)[C@H](O)[C@@H]3O)[C@@H]3OC(C)(C)O[C@H]32)c2nc(N)nc(O)c21 (mixture of isomers; 2b) [listing 2 of 2 here] | – | 9.2 µM⁻¹ | 1.16 | 8.9 h | 0.97 | 1.08 |
| C[n+]1cn([C@@H]2O[C@H](COP(=O)([O-])OP(=O)(S)OP(=O)(O)OC[C@H]3O[C@@H](n4cnc5c(=O)[nH]c(N)nc54)[C@H](O)[C@@H]3O)[C@@H]3OC(C)(C)O[C@H]32)c2nc(N)nc(O)c21 (mixture of isomers; 2a) | – | 5.6 µM⁻¹ | 1.33 | 11.1 h | 1.62 | 1.23 |
